Results as given in ChEMBL document CHEMBL1153610, “Synthesis and antiprotozoal activities of dicationic bis(phenoxymethyl)benzenes, bis(phenoxymethyl)naphthalenes, and bis(benzyloxy)naphthalenes” (Eur J Med Chem, 2009).
The source made the active and inactive calls. The rule behind the calls is not given here.

How the values were obtained:
[1] = Selectivity index, ratio of IC50 for rat L6 cells to IC50 for Leishmania donovani MHOM/SD/62/1S-CL2D amastigotes; format: toxicity, cell-based; conditions: read-out: Ratio IC50
[2] = test system: Trypanosoma brucei rhodesiense; assay: Antitrypanosomal activity against Trypanosoma brucei rhodesiense STIB900; format: functional, organism-based
[3] = Selectivity index, ratio of IC50 for rat L6 cells to IC50 for chloroquine-resistant Plasmodium falciparum K1; format: toxicity, cell-based; conditions: read-out: Ratio IC50
[4] = test system: L6; assay: Cytotoxicity against rat L6 cells; format: cell-based
How it was run: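 Rat L6 myoblasts served as the cytotoxicity measure. IC50 is the average of duplicate determinations.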

[5] = test system: Plasmodium falciparum; assay: Antimalarial activity against chloroquine-resistant Plasmodium falciparum K1; format: functional, organism-based
[6] = test system: Leishmania donovani; assay: Antileishmanial activity against Leishmania donovani MHOM/SD/62/1S-CL2D amastigotes; format: functional, organism-based
How it was run: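 IC50 taken as the average of duplicate determinations against L. donovani.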

[7] = Selectivity index, ratio of IC50 for rat L6 cells to IC50 for Trypanosoma brucei rhodesiense STIB900; format: toxicity, cell-based; conditions: read-out: Ratio IC50
[8] = test system: Trypanosoma brucei rhodesiense; assay: Antitrypanosomal activity against Trypanosoma brucei rhodesiense STIB900 infected NMRI mouse assessed mean survival time at 20 mg/kg, ip dosed for 4 days; format: functional; conditions: route intraperitoneal
[9] = test system: Trypanosoma brucei rhodesiense; assay: Antitrypanosomal activity against Trypanosoma brucei rhodesiense STIB900 infected NMRI mouse assessed as infection cure rate at 20 mg/kg, ip dosed for 4 days; format: functional, organism-based; design: dose 20 mg/kg
How it was run: (§1)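 Mice infected with T. b. rhodesiense STIB900 were dosed intraperitoneally once daily for 4 days. Outcome was scored as cured/infected animals out of groups of four, plus mean survival days post infection for mice showing parasitemia relapse.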

[10] = test system: Trypanosoma brucei rhodesiense; assay: Antitrypanosomal activity against Trypanosoma brucei rhodesiense STIB900 infected NMRI mouse assessed as infection cure rate at 100 mg/kg, po dosed for 4 days; format: functional, organism-based; design: dose 100 mg/kg
How it was run: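 Mice infected with T. b. rhodesiense STIB900 received oral doses once daily for 4 days. Cure was scored as cured/infected animals, with mean survival days post infection for relapsing mice.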

[11] = test system: Trypanosoma brucei rhodesiense; assay: Antitrypanosomal activity against Trypanosoma brucei rhodesiense STIB900 infected NMRI mouse assessed mean survival time at 100 mg/kg, po dosed for 4 days; format: functional
[12] = test system: Trypanosoma brucei rhodesiense; assay: Antitrypanosomal activity against Trypanosoma brucei rhodesiense STIB900 infected NMRI mouse assessed mean survival time at 10 mg/kg, ip dosed for 4 days; format: functional; conditions: route intraperitoneal
[13] = test system: Mus musculus; assay: Toxicity in ip dosed NMRI mouse infected with Trypanosoma brucei rhodesiense STIB900; format: organism-based; conditions: in vivo
[14] = test system: Trypanosoma brucei rhodesiense; assay: Antitrypanosomal activity against Trypanosoma brucei rhodesiense STIB900 infected NMRI mouse assessed as infection cure rate at 5 mg/kg, ip dosed for 4 days; format: functional, organism-based; design: dose 5 mg/kg; how it was run: as §1
[15] = test system: Trypanosoma brucei rhodesiense; assay: Antitrypanosomal activity against Trypanosoma brucei rhodesiense STIB900 infected NMRI mouse assessed mean survival time at 5 mg/kg, ip dosed for 4 days; format: functional; conditions: route intraperitoneal

| Compound | selectivity ratio [1] | IC50 [2] | selectivity ratio [3] | IC50 [4] | IC50 [5] | IC50 [6] | selectivity ratio [7] | Survival [8] | Activity [9] | Activity [10] | Survival [11] | Survival [12] | Activity [13] | Activity [14] | Survival [15] |
| --- | --- | --- | --- | --- | --- | --- | --- | --- | --- | --- | --- | --- | --- | --- | --- |
| CC(C)NC(=N)c1ccc(OCc2ccc(COc3ccc(C(=N)NC(C)C)cc3)c3ccccc23)cc1 | 4.29 | 313 nM | 625 | 41800 nM | 66.9 nM | 9730 nM | 134 | – | – | – | – | – | – | – | – |
| c1cc(COc2ccc(C3=NCCN3)cc2)cc(COc2ccc(C3=NCCN3)cc2)c1 | 30.9 | 46.2 nM | 6860 | 123000 nM | 18 nM | 3990 nM | 2670 | 22.8 days | inactive | – | – | – | – | – | – |
| N=C(N)c1ccc(OCc2ccc(COc3ccc(C(=N)N)cc3)cc2)cc1 | 9.4 | 20.7 nM | 194 | 12400 nM | 64 nM | 1320 nM | 600 | 32 days | inactive | – | – | – | – | – | – |
| N=C(NO)c1cccc(OCc2cccc(COc3cccc(C(=N)NO)c3)c2)c1 | < 0.172 | 7710 nM | 4.12 | 8600 nM | 2090 nM | > 50000 nM | 1.12 | – | – | inactive | 14.5 days | – | – | – | – |
| c1cc(COc2ccc(C3=NCCN3)cc2)ccc1COc1ccc(C2=NCCN2)cc1 | 15.9 | 380 nM | 1680 | 30200 nM | 18 nM | 1900 nM | 79.5 | 15 days | inactive | – | – | – | – | – | – |
| N=C(N)c1ccc(OCc2ccccc2COc2ccc(C(=N)N)cc2)cc1 | 7.87 | 144 nM | 197 | 30100 nM | 153 nM | 3820 nM | 209 | 13.5 days | inactive | – | – | – | – | – | – |
| N=C(N)c1ccc(OCCCCCOc2ccc(C(=N)N)cc2)cc1 [PENTAMIDINE] | – | – | – | – | – | – | – | 42.8 days | inactive | – | – | – | – | – | – |
| N=C(N)c1cccc(OCc2ccccc2COc2cccc(C(=N)N)c2)c1 | 15.4 | 140 nM | 775 | 84600 nM | 109 nM | 5500 nM | 602 | – | – | – | – | >27.3 days | Toxic | – | – |
| N=C(N)c1cccc(OCc2cccc(COc3cccc(C(=N)N)c3)c2)c1 | – | 47.3 nM | 3360 | 64200 nM | 19.1 nM | – | 1360 | – | – | – | – | – | – | inactive | 17 days |
| CC(C)NC(=N)c1cccc(OCc2ccc(COc3cccc(C(=N)NC(C)C)c3)cc2)c1 | 5.89 | 1200 nM | 1830 | 87000 nM | 47.4 nM | 14800 nM | 72.4 | – | – | – | – | – | – | – | – |
| CC(C)NC(=N)c1cccc(OCc2ccccc2COc2cccc(C(=N)NC(C)C)c2)c1 | < 5.41 | 1280 nM | > 1470 | > 162000 nM | 111 nM | > 30000 nM | > 126 | – | – | – | – | – | – | – | – |
| N=C(N)c1ccc(-c2ccc(-c3ccc(C(=N)N)cc3)o2)cc1 [FURAMIDINE] | – | 3.2 nM | – | – | – | – | – | – | – | – | – | – | – | – | – |
| N=C(NO)c1ccc(OCc2cccc(COc3ccc(C(=N)NO)cc3)c2)cc1 | < 0.0653 | > 62600 nM | < 0.628 | 6530 nM | > 10400 nM | > 100000 nM | < 0.104 | – | – | – | >38.3 days | – | – | – | – |
| N=C(N)c1ccc(COc2ccc3cc(OCc4ccc(C(=N)N)cc4)ccc3c2)cc1 | – | 2360 nM | – | 19300 nM | – | 7120 nM | – | – | – | – | – | – | – | – | – |
| N=C(N)c1cccc(OCc2ccc(COc3cccc(C(=N)N)c3)cc2)c1 | < 0.0401 | 77.8 nM | 119 | 8020 nM | 67.7 nM | > 200000 nM | 103 | 19.5 days | inactive | – | – | – | – | – | – |
| CONC(=N)c1ccc(OCc2cccc(COc3ccc(C(=N)NOC)cc3)c2)cc1 | < 0.336 | 30400 nM | > 3.46 | > 33600 nM | > 9720 nM | > 100000 nM | > 1.11 | – | – | inactive | 6 days | – | – | – | – |
| c1ccc(COc2ccc(C3=NCCN3)cc2)c(COc2ccc(C3=NCCN3)cc2)c1 | 29.8 | 647 nM | 10500 | 109000 nM | 10.4 nM | 3660 nM | 168 | – | – | – | – | – | – | – | – |
| c1cc(OCc2ccc(COc3cccc(C4=NCCN4)c3)cc2)cc(C2=NCCN2)c1 | < 0.099 | 1420 nM | 175 | 19800 nM | 113 nM | > 200000 nM | 13.9 | – | – | – | – | – | – | – | – |
| CC(C)NC(=N)c1ccc(OCc2ccc(COc3ccc(C(=N)NC(C)C)cc3)cc2)cc1 | > 20.9 | 74.8 nM | > 9820 | > 167000 nM | 17 nM | 7990 nM | > 2230 | – | – | – | – | – | Toxic | inactive | 17 days |
| N=C(N)c1ccc(OCc2cc(COc3ccc(C(=N)N)cc3)c3ccccc3c2)cc1 | – | 325 nM | 1250 | 68800 nM | 55.1 nM | – | 212 | 12 days | inactive | – | – | – | – | – | – |
| c1cc(OCc2ccccc2COc2cccc(C3=NCCN3)c2)cc(C2=NCCN2)c1 | < 0.665 | 24200 nM | 184 | 66500 nM | 362 nM | > 100000 nM | 2.75 | – | – | – | – | – | – | – | – |
| N=C(N)c1ccc(OCc2cccc(COc3ccc(C(=N)N)cc3)c2)cc1 | 2.8 | 2.1 nM | 357 | 9140 nM | 25.6 nM | 3260 nM | 4350 | – | – | – | – | >35.5 days | – | – | – |
| N=C(N)c1ccc(OCc2ccc(COc3ccc(C(=N)N)cc3)c3ccccc23)cc1 | – | 234 nM | 224 | 28300 nM | 126 nM | – | 121 | – | – | – | – | – | – | – | – |
| CC(C)NC(=N)c1ccc(OCc2ccccc2COc2ccc(C(=N)NC(C)C)cc2)cc1 | 14 | 1680 nM | 15000 | 163000 nM | 10.9 nM | 11700 nM | 97 | – | – | – | – | – | – | – | – |
